Bioassay records from PubChem.
Hits are enriched below; roughly 2.5% of the tested compounds scored in any of these assays.
E-selectin induc: E-selectin induction on HUVECs; P16581; HUVEC E-selectin immunofluorescence imaging; normalized: neutral wells 0, TNF-alpha wells 100; activation, % at 7.58 µM; 0.37% of 260,000 active;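 active means mean E-selectin-positive cell signal at least 10% of the positive control, reached in at least 60% of replicates, without over 20% cell loss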
Target sequence (P16581 whole entry, looked up): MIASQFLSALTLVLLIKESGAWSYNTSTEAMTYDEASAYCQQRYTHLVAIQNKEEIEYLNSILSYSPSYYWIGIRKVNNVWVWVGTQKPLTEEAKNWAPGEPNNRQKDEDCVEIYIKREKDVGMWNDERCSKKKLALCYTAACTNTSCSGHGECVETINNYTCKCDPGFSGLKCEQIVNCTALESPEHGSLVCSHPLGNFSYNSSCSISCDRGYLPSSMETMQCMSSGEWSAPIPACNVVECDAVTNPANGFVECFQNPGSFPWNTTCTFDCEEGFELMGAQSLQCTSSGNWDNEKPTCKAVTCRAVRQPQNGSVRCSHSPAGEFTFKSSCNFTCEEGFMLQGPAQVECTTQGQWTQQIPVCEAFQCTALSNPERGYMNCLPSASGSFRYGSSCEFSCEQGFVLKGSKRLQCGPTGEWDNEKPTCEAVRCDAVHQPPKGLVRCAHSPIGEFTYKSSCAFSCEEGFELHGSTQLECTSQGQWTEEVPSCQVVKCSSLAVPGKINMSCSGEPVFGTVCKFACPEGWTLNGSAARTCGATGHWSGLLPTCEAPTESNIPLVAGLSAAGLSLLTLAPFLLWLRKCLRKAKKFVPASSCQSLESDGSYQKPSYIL
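Test system: HUVEC | Signal: Immunofluorescence imaging | Read-out: Percent E-selectin-positive cells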
S100A4 inh HTS: inhibitors of human S100A4 binding to myosin IIA peptide | 0.14% of 360,000 active | inhibition, % at 10.7 µM | P26447 | S100A4/TAMRA-MyoIIA peptide fluorescence polarization;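 active means mean inhibition of at least 70% across replicates, with every replicate also reaching that level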
Target sequence (P26447 whole entry, looked up): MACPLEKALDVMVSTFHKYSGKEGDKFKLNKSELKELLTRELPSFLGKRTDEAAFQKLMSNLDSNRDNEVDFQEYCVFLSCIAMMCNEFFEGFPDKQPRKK
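Compound dosing: one dose per compound; test system: human S100A4 monomer with TAMRA-labelled myosin IIA peptide; probe or stimulus: TAMRA-labelled myosin IIA heavy-chain peptide probe, 5 nM; medium: HEPES buffer with Ca2+, pH 7.2; schedule: 5 min incubation before reading; benchmarks: neutral control DMSO, positive control TFP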
FGF22 binding: binders of recombinant human FGF22 by thermal shift. Q9HCT0. AID 651658. activity (Tm shift, normalised), % at 9.99 µM. 1.5% of 340,000 active. SYPRO orange fluorescence; percent of sucrose octasulfate shift, DMSO zero;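 active means mean Tm shift, scaled 0 neutral to 100 positive control, at about 1.3% or above, every replicate too, limit read from the data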
SIRT5 inh: inhibitors of human sirtuin-5 desuccinylase | Q9NXA8 | Purified SirT5, succinyl-peptide AMC, trypsin-coupled fluorescence | inhibition, % at 15 µM | 1.1% of 330,000 active | AID 652115; in the data active means inhibition above about 15%
miR-122 sensor: miR-122 inhibition in Huh7 cells. Huh7 miR-122 Renilla luciferase sensor, 48 h; neutral wells = 0, positive control = 100. activation (reporter increase), % at 12.5 µM. 0.3% of 340,000 active. AID 602342;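 active means mean replicate activation score at least 90 and every replicate individually at or above 90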;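 further: higher luciferase means less miR-122 activity so hits act as miR-122 inhibitors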
Of the large screens only hits and unclear results are named; the others gave an inactive call; ! = a repeat was not active; [ ] = remark or other dose.

CO[C@@H]1CC[C@@H]2CCN(C)C(=O)[C@@H](C)[C@H](OC)CN(C)C(=O)c3cc(C#N)ccc3OC[C@@H]1O2	SIRT5 inh 19 (no result: miR-122 sensor)
C[C@@H]1CN([C@@H](C)CO)C(=O)Cc2cc(NC(=O)CCCCCC(=O)Nc3ccccc3N)ccc2O[C@H]1CN(C)S(C)(=O)=O	none
C[C@@H]1CN([C@@H](C)CO)S(=O)(=O)c2ccc(C3=CCCCC3)cc2O[C@H]1CN(C)C(=O)Cc1ccccc1	SIRT5 inh 16.0
O=C(NNC(=O)c1ccc(F)cc1F)c1ccc2c(c1)OCO2	FGF22 binding 44 (no result: E-selectin induc, miR-122 sensor)
C[C@H]1CN([C@@H](C)CO)C(=O)c2cc(NC(=O)CCCN(C)C)ccc2O[C@@H]1CN(C)Cc1ccc(-c2ccccc2)cc1	none
C[C@@H]1CN([C@H](C)CO)S(=O)(=O)c2ccc(-c3ccc(F)cc3)cc2O[C@@H]1CN(C)C(=O)Nc1ccc(F)cc1	none (no result: S100A4 inh HTS, FGF22 binding, SIRT5 inh)
Cc1ccc(S(=O)(=O)N(C)C[C@H]2OCCCC[C@H](C)Oc3ccc(NS(=O)(=O)c4ccc(F)cc4)cc3C(=O)N([C@@H](C)CO)C[C@H]2C)cc1	SIRT5 inh 25
CCCCCC(=O)Nc1nc(C)c(-c2csc(Nc3cc(OC)ccc3OC)n2)s1	FGF22 binding 44
C[C@H](CO)N1C[C@H](C)[C@@H](CN(C)C(=O)C2CCC2)Oc2cc(Br)ccc2S1(=O)=O	none (no result: S100A4 inh HTS, FGF22 binding, SIRT5 inh)
O=C(CCN1C(=O)c2ccccc2C1=O)NCc1ccco1	none (no result: E-selectin induc)
CO[C@@H]1CN(C)C(=O)c2ccc(NC(C)=O)cc2OC[C@@H](C)N(Cc2cc(F)ccc2F)C[C@H]1C	none
O=C(Nc1ccccc1)N1C[C@@H]2[C@H](c3ccccc31)[C@@H](CO)N2C(=O)c1ccncc1	none
COc1ccccc1CCC(=O)Nc1ccc(C)cc1Cl	FGF22 binding 43.3 (no result: E-selectin induc, miR-122 sensor)
COc1cc(OC)cc(C(=O)NC(=S)Nc2cc3oc4ccccc4c3cc2OC)c1	none (no result: E-selectin induc)
COCCNS(=O)(=O)c1ccc2c(c1)C(=NO)c1cc(S(=O)(=O)NCCOC)ccc1-2	none (no result: miR-122 sensor)
COc1ccc(C(=O)N(C)C2(C)CCS(=O)(=O)C2)cc1OC (centres undefined)	S100A4 inh HTS 183.5 (no result: miR-122 sensor)
CCCS(=O)(=O)c1c(S(=O)(=O)CCC)c2c(N)cccn2c1C(=O)c1ccc(OC)cc1	SIRT5 inh 16 (no result: E-selectin induc, miR-122 sensor)
Cc1ccc(S(=O)(=O)N(C)C[C@H]2OCCCC[C@@H](C)Oc3ccc(NS(=O)(=O)c4ccc(F)cc4)cc3C(=O)N([C@@H](C)CO)C[C@H]2C)cc1	SIRT5 inh 22 (no result: FGF22 binding)
Cc1noc(C)c1NC(=O)Nc1ccc2c(c1)CC(=O)N([C@H](C)CO)C[C@H](C)[C@@H](CN(C)S(=O)(=O)c1cn(C)cn1)O2	none (no result: S100A4 inh HTS, SIRT5 inh)
NC(=O)C1CCN(C(=O)c2cc3c(s2)CCCC3)CC1	FGF22 binding 43
O=C(c1ccccc1)C(Nc1ccccn1)c1ccccc1 (centres undefined)	FGF22 binding 44.0 (no result: E-selectin induc, miR-122 sensor)
C[C@H](CO)N1C[C@H](C)[C@@H](CN(C)CC2CCCCC2)Oc2ccc(NC(=O)Cn3cnnn3)cc2C1=O	SIRT5 inh 15!
CNC[C@H]1Oc2c(NC(=O)Nc3ccc(C(F)(F)F)cc3)cccc2C(=O)N([C@@H](C)CO)C[C@H]1C	S100A4 inh HTS 93 (no result: E-selectin induc)
O=C(Nc1ccc2c(c1)OCCO2)c1cc(-c2ccccn2)nc2ccc(Br)cc12	FGF22 binding 44
NC(=O)CNc1ncc(C(F)(F)F)cc1Cl	none (no result: E-selectin induc)
COc1ccc2c3c(n(C)c2c1)[C@H](CO)N(C(=O)c1ccccc1)CC31CCN(C(=O)c2ccccc2)CC1	S100A4 inh HTS 73.0 (no result: FGF22 binding, miR-122 sensor)
CC(=O)Nc1ccc(C(=O)N2CCN(C(=O)c3ccco3)CC2)cc1	SIRT5 inh 17 (no result: E-selectin induc, miR-122 sensor)
Cc1ccc([C@@H]2CC=C(C(=O)O)[C@H](c3ccc(Cl)cc3)N2S(=O)(=O)c2ccc(C)cc2)cc1	none
C[C@@H]1CCCCO[C@@H](CN(C)C(=O)NC2CCCCC2)[C@H](C)CN([C@@H](C)CO)C(=O)c2cc(NC(=O)CCCN(C)C)ccc2O1	none
O=C(C1CCCCC1)N1C[C@@H](O)[C@H](n2cc(-c3ccc(F)cc3)nn2)C[C@@H]1c1ccccc1	SIRT5 inh 28
Cc1noc(C)c1S(=O)(=O)N(C)C[C@H]1Oc2ccc(NC(=O)Nc3ccc(F)cc3)cc2CC(=O)N([C@H](C)CO)C[C@@H]1C	E-selectin induc 64
CC(C)CC#Cc1ccc2c(c1)O[C@@H](CN(C)C(=O)c1cccc(F)c1)[C@H](C)CN([C@@H](C)CO)S2(=O)=O	SIRT5 inh 22
CN(C)CCCNS(=O)(=O)c1ccc(NC2CCCCCC2)c([N+](=O)[O-])c1	SIRT5 inh 28.7 (no result: E-selectin induc)
COc1cc(C(=O)NC2CCCCC2)ccc1OCc1ccc(Cl)cc1Cl	FGF22 binding 43 (no result: miR-122 sensor)
COc1ccc(C#Cc2ccc([C@H]3[C@@H](CO)N4C(=O)CN(C(C)=O)C[C@H]34)cc2)cc1	SIRT5 inh 26 (no result: FGF22 binding, miR-122 sensor)
COc1ccccc1S(=O)(=O)N(C)C[C@H]1Oc2cc(C#CCC(C)C)ccc2S(=O)(=O)N([C@@H](C)CO)C[C@H]1C	none (no result: E-selectin induc, FGF22 binding)
O=C(N[C@@H]1CC[C@H](CCNC(=O)C2CCCC2)O[C@H]1CO)c1ccncc1	none
COCC(=O)N(C)C[C@H]1[C@H](c2ccccc2)[C@@H](CO)N1C(=O)Cc1ccncc1	SIRT5 inh 20
O=C(O)c1ccc(NC2=C/C(=N/S(=O)(=O)c3cccs3)c3ccccc3C2=O)cc1	SIRT5 inh 20
CCCNC(=O)N1[C@@H]2Cn3c(cccc3=O)[C@H]1[C@@H](C(=O)N1CCC(Cc3ccccc3)CC1)[C@@H]2CO	SIRT5 inh 21 (no result: miR-122 sensor)
CC1Cc2ccccc2N1C(=O)CCn1cccn1 (centres undefined)	none (no result: E-selectin induc)
COc1ccc(S(=O)(=O)N(C)C[C@H]2OCCCC[C@@H](C)Oc3ccc(NC(=O)Nc4ccc(F)cc4)cc3C(=O)N([C@@H](C)CO)C[C@H]2C)cc1	SIRT5 inh 17
O=C(O)[C@H](Cc1ccccc1)N1C(=O)c2c(Cl)c(Cl)c(Cl)c(Cl)c2C1=O	FGF22 binding 5.8 (no result: E-selectin induc, miR-122 sensor)
COc1ccccc1-c1ccc2c(c1)O[C@@H](CN(C)S(=O)(=O)c1ccccc1)[C@@H](C)CN([C@H](C)CO)S2(=O)=O	none
COc1ccc(C(=O)NC(=S)Nc2cc3oc4ccccc4c3cc2OC)cc1	FGF22 binding 44.0 (no result: E-selectin induc, miR-122 sensor)
CCCNC(=O)N1CC(=O)N2[C@H](CO)[C@@H](c3ccc(-c4ccc(F)cc4)cc3)[C@@H]2C1	SIRT5 inh 25.8 (no result: FGF22 binding, miR-122 sensor)
Cc1ccccc1N(C(=O)CCCC(=O)Nc1ccccn1)C(C(=O)NC1CCCC1)c1ccc(O)cc1 (centres undefined)	miR-122 sensor 132 (no result: E-selectin induc)
Cc1sc2ccccc2c1CNC[C@H]1O[C@@H](n2cnc(C(N)=O)n2)[C@H](O)[C@@H]1O	FGF22 binding 44 (no result: SIRT5 inh)
C[C@H]1CN([C@@H](C)CO)C(=O)c2cccc(NC(=O)c3ccc(-c4nccs4)cc3)c2O[C@H]1CN(C)Cc1ccc(C(F)(F)F)cc1	SIRT5 inh 17
